Here are results for 70 compounds from ChEMBL document CHEMBL4513216, “Probing the Open Global Health Chemical Diversity Library for Multistage-Active Starting Points for Next-Generation Antimalarials” (ACS Infect Dis, 2020).

Molecules are shown by their SMILES.

This data set can be described thus: Toxicity liver stage against HepG2, at 10uM. The class given is cell-based. The arrangement: test concentration 10 uM, cell line HepG2-A16-CD81EGFP. The following applies: human, HepG2-A16-CD81EGFP cells; read-out: INHIBITION
An outline of the steps: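 Uninfected HepG2-A16-CD81EGFP cells, 3 × 10^3 per well, 1536-well, plated on prespotted compound at 10 μM final, parasite-free screening media added to match infected plates; puromycin 10 μM positive, DMSO 0.5% negative; run in parallel with 48 h PbLuc assay at 37 °C, 5% CO2; viability by CellTiter-Glo luminescence, normalized to controls.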
Take `N#Cc1ccccc1CC1CCCS(=O)(=O)C1` (stereo not given): the cytotoxicity at 10 µM was -3.11%.

With `CCn1c(C2CCN(C(=O)COCC(F)(F)C(F)F)CC2)n[nH]c1=O`, the cytotoxicity at 10 µM is -55%.

On to `O=C(C(C1CC1)C1CC1)N1CCC(n2ccnn2)CC1`, for which the cytotoxicity at 10 µM was -45.7%.

Take `CCc1nc(CN(C)C2CCN(CCc3ccccn3)C2)no1` (stereo not given): the cytotoxicity at 10 µM was -0.168%.

With `CC(C)CN1CCN(Cc2nc3c(s2)CCCC3)[C@H]2CS(=O)(=O)C[C@H]21`, the cytotoxicity at 10 µM stood at 8.19%.

For the compound `C=Cn1cc(CN2CCc3nc(-c4cccnc4)nc(O)c3C2)c(C)n1`, the cytotoxicity at 10 µM was -6.94%.

`COC1CN(C(=O)NCC(N)=O)CCC(=O)N(C)c2ccccc21` (stereo not given): the cytotoxicity at 10 µM was -3.84%.

`Cn1cc(C[C@H]2[C@H](N3CCOCC3)CCN2c2ncc(F)cn2)cn1`: the cytotoxicity at 10 µM was found to be 7.23%.

As for `NC(=O)c1cccc2nc([C@H]3CCN(Cc4ccccn4)C3)[nH]c12`, the cytotoxicity at 10 µM stood at 4.32%.

Regarding `Cc1cccc(N2CCN(C(=O)NC(C)c3nncn3C)CC2)c1` (stereo not given), the cytotoxicity at 10 µM is -6.13%.

Take `N#Cc1cn(C2CC2)c(=O)n(Cc2ncc(-c3cccs3)o2)c1=O`: the cytotoxicity at 10 µM stood at 14.8%.

Take `O=C(C1CCOC1)N1CCC2(CCN(Cc3nccs3)CC2)CC1` (stereo not given): the cytotoxicity at 10 µM is -73.3%.

In the case of `Cc1nnc2n1CCN(Cc1csc(-c3ccc(F)cc3)n1)C2`, the cytotoxicity at 10 µM is -6.78%.

Take `CC(C)N1CCc2[nH]nc(C(=O)N3CCCC3C)c2C1` (stereo not given): the cytotoxicity at 10 µM was -6.25%.

With `CC(CNC(=O)Nc1ccc(F)cc1-n1cccc1)N1CCOCC1` (stereo not given), the cytotoxicity at 10 µM is -8.71%.

With `O=C(c1ccc(=O)[nH]n1)N1CC(c2nc(Cc3ccccc3)no2)C1`, the cytotoxicity at 10 µM is -19.3%.

For `O=S(=O)(NCC1(O)CCOc2ccccc21)c1cccs1` (stereo not given), the cytotoxicity at 10 µM is -16.8%.

As to `O=C(c1ccccc1C(F)(F)F)N1CC[C@@H](N2CCC(O)CC2)[C@H](O)C1`, the cytotoxicity at 10 µM was -2.49%.

As to `CCOCc1cnc2n1CCN(C(=O)c1cccc3c1OCCO3)C2C` (stereo not given), the cytotoxicity at 10 µM was -98.2%.

For `O=C(O)CNc1cc(-c2cc(C(=O)NC3CC3)ccn2)c2cc[nH]c2n1`, the cytotoxicity at 10 µM is -5.2%.

On to `Cc1cccc(CN2CC3(CCN(C(N)=O)CC3)OCC2=O)n1`, for which the cytotoxicity at 10 µM came out at 2.17%.

For `CS(=O)(=O)c1cn[nH]c1C1CCCCN1C(=O)c1ccsc1` (stereo not given), the cytotoxicity at 10 µM was -18.6%.

Consider `CC(=O)Nc1nc(C2CCN(C(=O)Cc3ccccc3)CC2)cs1`, for which the cytotoxicity at 10 µM was -11.8%.

With `CCN1CCC(N2CCC(C(=O)N(C)C)CC2)CC1`, the cytotoxicity at 10 µM was 0.486%.

Consider `Cc1noc(C)c1-c1cccc(CC2CCN(C(=O)c3cc[nH]n3)C2)n1` (stereo not given), for which the cytotoxicity at 10 µM was found to be 2.31%.

For the compound `CN1CC=C(c2noc(CCC(=O)N3CCCC3)n2)CC1`, the cytotoxicity at 10 µM was 4.87%.

For `CN(Cc1ccc(F)cc1)CC1(O)CCN(C(=O)c2ccccc2)C1` (stereo not given), the cytotoxicity at 10 µM was -1.7%.

For `COC[C@]1(O)CCN(C(=O)c2ccc(CN(C)C)o2)CC1(C)C`, the cytotoxicity at 10 µM is 4.35%.

Take `c1ccc2oc(NC3CCCN(Cc4noc(C5CC5)n4)C3)nc2c1` (stereo not given): the cytotoxicity at 10 µM is -0.989%.

For `Cn1cc(Cl)cc1C(=O)N1CCCN(Cc2cccs2)CC1`, the cytotoxicity at 10 µM is -5.82%.

`CCC(=O)N1CCCCC1c1nc(CN(C)C(C)=O)cc(N(C)C)n1` (stereo not given): the cytotoxicity at 10 µM is -3.17%.

Consider `CN(C)C(=O)CN1CCCN(CC2CCOc3ccccc3C2)CC1` (stereo not given), for which the cytotoxicity at 10 µM was -3.42%.

Turning to `Cc1cccc(CCNC(=O)CCS(=O)(=O)C2CCCC2)c1`, the cytotoxicity at 10 µM came out at 9.27%.

For the compound `CC(C)(C)C(=O)NCCC1CN(Cc2ccccc2F)CCO1` (stereo not given), the cytotoxicity at 10 µM is -2.05%.

Regarding `CC(C)(C(=O)NCc1n[nH]c(=O)[nH]1)c1ccc(F)cc1`, the cytotoxicity at 10 µM was determined as 7.52%.

For the compound `N#Cc1ccccc1C(=O)N1C[C@@H](CN2CCOCC2)[C@@H](CO)C1`, the cytotoxicity at 10 µM was -1.06%.

Turning to `CN1C[C@@H](O)[C@]2(CCN(C(=O)OCc3ccccc3)C2)S1(=O)=O`, the cytotoxicity at 10 µM was -0.53%.

Take `O=C(C1CCCC1)N1CC2(CCNC2)OCc2ccccc21` (stereo not given): the cytotoxicity at 10 µM worked out at 8.9%.

Take `COc1cccc(OCC(=O)Nc2cc(C)cnc2OC)c1`: the cytotoxicity at 10 µM is -11.4%.

Consider `CC(OCC1CC1)C(=O)N1CCCN(c2nc3ccccc3[nH]2)CC1` (stereo not given), for which the cytotoxicity at 10 µM was -0.657%.

As to `O=C1CCN(CCCS(=O)(=O)c2ccc(Cl)cc2)CCN1`, the cytotoxicity at 10 µM amounted to 2.43%.

Consider `Cc1noc(C)c1C(=O)N1Cc2ncn(C)c2C(COCC2CC2)C1` (stereo not given), for which the cytotoxicity at 10 µM was -111%.

As to `COc1ccc2c(c1)nc1n2[C@@H](CNCc2nccs2)COC1`, the cytotoxicity at 10 µM was -1.57%.

As for `CCCn1c(C)c(CC(=O)NCC(C)O)c2c1CC(C)(C)CC2=O` (stereo not given), the cytotoxicity at 10 µM is -7.57%.

With `CC(C)(C)S(=O)(=O)CCNC(=O)c1ccc2cc[nH]c2c1`, the cytotoxicity at 10 µM was -2.61%.

`COCCCN(C)C1CCCN(Cc2noc(C)n2)C1` (stereo not given): the cytotoxicity at 10 µM was -8.06%.

Take `Cc1ccc(C(C(=O)NCCN2CCCCCC2)N(C)C)cc1` (stereo not given): the cytotoxicity at 10 µM was -3.12%.

Regarding `Cc1nn(C)c(C)c1C1CCCN1C(=O)c1ccc(N(C)C)nn1` (stereo not given), the cytotoxicity at 10 µM was -10.6%.

For `COc1ccccc1OC1CN(Cc2ccc(C(=O)O)cc2)C1`, the cytotoxicity at 10 µM was -8.98%.

Regarding `COc1ccc(-n2cnc(Cl)c2CO)cc1`, the cytotoxicity at 10 µM turned out to be 2.49%.

On to `CN(C)CCO[C@H]1C[C@@H](O)C12CCN(c1ncccc1Cl)CC2`, for which the cytotoxicity at 10 µM was 5.37%.

In the case of `Cc1nnc(SCC(=O)N2CCc3[nH]nc(C4CCC4)c3C2)o1`, the cytotoxicity at 10 µM was -7.09%.

As to `Cn1cccc1C(=O)N1C[C@@H](OCc2ccncc2)[C@@H]2OCCC[C@@H]21`, the cytotoxicity at 10 µM was determined as 2.32%.

With `CC(Cc1ccco1)NC(=O)Nc1ccc(N2CCCC2)nc1` (stereo not given), the cytotoxicity at 10 µM was -3.31%.

For `CS(=O)(=O)c1ccc(C(=O)NCCNc2ncccn2)cc1`, the cytotoxicity at 10 µM is -5.15%.

For `CCc1nc(CC(=O)N2CCCC2CN2CCCC2)cs1` (stereo not given), the cytotoxicity at 10 µM came out at 7.27%.

For `Cc1cccc(CN2CCO[C@@H]3CC(COc4ccccn4)C[C@H]32)n1` (stereo not given in full), the cytotoxicity at 10 µM was -3.31%.

For `CC(=O)N1CCOC(CCc2cc(-c3c(C)noc3C)ncn2)C1` (stereo not given), the cytotoxicity at 10 µM was -1.98%.

Consider `CCn1cc(-c2c(C)c(C3CCOC(C)(C)C3)nc(N)c2C#N)cn1` (stereo not given), for which the cytotoxicity at 10 µM is -10.3%.

On to `O=C(COC1CCCC1)N1CCC(C(O)c2ccc(F)cc2)CC1` (stereo not given), for which the cytotoxicity at 10 µM stood at 6.62%.

`O=C(C1CCCN(C2CCOCC2)C1)N1CCc2ncccc2C1` (stereo not given): the cytotoxicity at 10 µM was found to be 4.21%.

Turning to `COC(=O)CN(C(=O)c1ccco1)c1cccc(F)c1`, the cytotoxicity at 10 µM was -4.81%.

For the compound `Cc1ccc(CN(CCCn2ccnc2)Cc2cc(F)ccc2F)s1`, the cytotoxicity at 10 µM was -13.2%.

As for `COc1cc(N2C[C@H]3CC[C@@H](C2)N(CC2CCC2)C3=O)ncn1`, the cytotoxicity at 10 µM is -1.15%.

For the compound `CCCn1nccc1NC(=O)CN1CCCC1Cn1nc(C)nc1C` (stereo not given), the cytotoxicity at 10 µM was -6.84%.

For `CCOCCn1nc(C)cc1C(=O)N1CCC2(CC1)[C@H](O)C[C@@H]2OCC`, the cytotoxicity at 10 µM is 4.35%.

For `O[C@H]1CN(CCOc2ccc(F)cc2)CC[C@@]12CCCO2`, the cytotoxicity at 10 µM was -28.8%.

As to `CN(C)c1cccc(C2CCN(c3ncccn3)CC2)n1`, the cytotoxicity at 10 µM is -8.41%.

Take `Cc1ccc(C)c(CC(=O)NC2CCC(N3C(=O)CCC3=O)CC2)c1` (stereo not given): the cytotoxicity at 10 µM is -1.32%.

On to `Cc1cnn(C2CCCN(C(=O)c3cc(-c4ccccc4C)n[nH]3)C2)c1` (stereo not given), for which the cytotoxicity at 10 µM is -9.66%.
